Experimental data taken from ChEMBL document CHEMBL2093137, “WHO-TDR NTD Screening”.
≈ marks a conversion by molar mass, not a printed value.

What was measured:
[1] = system: Plasmodium falciparum K1; assay: WHO-TDR: Malaria; type: functional, organism-based, Homo sapiens; settings: Erythrocyte
Summary of the method: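 Following previously published standard procedures, with a reference drug serving as positive control, compounds were tested on the Plasmodium falciparum K1 strain inside human red blood cells. The 10,000-compound diverse set came from Life Chemicals after filtering for drug-likeness and reactive groups. Potency against the parasite appears as IC50.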

[2] = system: Trypanosoma cruzi; assay: WHO-TDR: Chagas disease; type: functional, organism-based, Homo sapiens; settings: MRC5
Summary of the method: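 Each IC50 reflects antiparasitic potency against intracellular amastigotes of Trypanosoma cruzi Tulahuen CL2 beta-galactosidase strain. These were cultured in MRC-5SV2 human lung fibroblasts and exposed to a 10,000-compound diverse Life Chemicals library screened according to published standard procedures with a reference drug as positive control.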

[3] = system: Brugia malayi; assay: WHO-TDR: Lymphatic Filariasis; type: functional; design: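 tested at 10 µM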
Summary of the method: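 Values are percent inhibition and IC50 from a whole-organism screen against Brugia malayi microfilariae. The compounds, 10,000 in all, came from a diverse Life Chemicals library filtered for drug-likeness and reactive groups.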

[4] = system: Onchocerca lienalis; assay: WHO-TDR: Onchocerciasis; type: functional; design: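 at 12.5 µM on microfilariae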
Summary of the method: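 Values are reported as percent inhibition and as IC50. They come from a whole-organism screen of a 10,000-compound diverse Life Chemicals library against microfilariae of Onchocerca ochengi or Onchocerca lienalis. The screen followed previously published standard procedures, with reference drugs as positive controls.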

[5] = system: Schistosoma mansoni; assay: WHO-TDR: Schistosomiasis; type: functional; design: concentration or dose not given beside the values
Summary of the method: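 Values are reported as percent inhibition and IC50. They come from a whole-organism screen of a 10,000-compound diverse Life Chemicals library against larval and/or adult worms of Schistosoma mansoni, Puerto Rican strain. The library had been filtered for drug-likeness and reactive groups.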

[6] = system: Leishmania infantum; assay: WHO-TDR: Leishmaniasis; type: functional, organism-based, Mus musculus; settings: Macrophage
Summary of the method: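 Following previously published standard procedures, a whole-organism screen was run on Leishmania infantum MHOM/MA(BE)/67 amastigotes within murine peritoneal macrophages, with a reference drug as positive control. The 10,000 compounds tested formed a diverse Life Chemicals library filtered for drug-likeness and reactive groups. Potency against the parasite is reported as IC50.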

[7] = WHO-TDR: Cytotoxicity; type: toxicity, cell-based; settings: human, MRC5 cells
[8] = system: Trypanosoma brucei brucei; assay: WHO-TDR: Human African Trypanosomiasis (HAT); type: functional, organism-based; settings: Squib-427
Summary of the method: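 Bloodstream forms of the Trypanosoma brucei Squib 427 strain were tested in a whole-organism screen with a diverse library from Life Chemicals of 10,000 compounds. Before screening, the library was filtered for drug-likeness and for reactive groups. The assay used previously published standard procedures and included reference drugs as positive controls. Potency against the parasite is expressed as IC50.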

| Structure (SMILES) | IC50 [1] | IC50 [2] | % Inhibition [3] | % Inhibition [4] | % Inhibition [5] | IC50 [6] | IC50 [7] | IC50 [8] |
| --- | --- | --- | --- | --- | --- | --- | --- | --- |
| Cc1ccc2sc(N(CCN(C)C)C(=O)C3CCN(S(=O)(=O)c4cccs4)CC3)nc2c1C | 3.81 µg/mL (≈ 7.51 µM) | 0.772 µg/mL (≈ 1.52 µM) | 0% | 16.32% | 0% | > 16.3 µg/mL | 1.94 µg/mL (≈ 3.84 µM) | 5.21 µg/mL (≈ 10.3 µM) |
| O=C(CCSc1ccccc1)N(Cc1ccccn1)c1nc2ccccc2s1 | 11.3 µg/mL (≈ 28 µM) | 0.466 µg/mL (≈ 1.15 µM) | 0% | 11.35% | 0% | > 12.2 µg/mL | > 12.2 µg/mL | > 12.2 µg/mL |
| COC(=O)c1ccccc1N(C)C(=O)c1cc2cccnc2n(C)c1=O | > 10.5 µg/mL | > 10.5 µg/mL | 0% | 0% | 0% | 0.341 µg/mL (≈ 0.971 µM) | > 10.5 µg/mL | > 10.5 µg/mL |
| CCCCN(C)S(=O)(=O)c1ccc(C(=O)N2CCN(c3nc4c(C)ccc(C)c4s3)CC2)cc1 | > 15 µg/mL | > 15 µg/mL | 16.67% | 13.3% | 0% | 0.223 µg/mL (≈ 0.446 µM) | > 15 µg/mL | > 15 µg/mL |
| CCS(=O)(=O)c1ccc(CC(=O)Nc2nc3c(s2)CCc2ccccc2-3)cc1 | 12.4 µg/mL (≈ 30 µM) | 0.436 µg/mL (≈ 1.06 µM) | 0% | 0% | 0% | > 12.4 µg/mL | 0.908 µg/mL (≈ 2.2 µM) | 4.01 µg/mL (≈ 9.71 µM) |
| O=C(Cn1c(S(=O)(=O)Cc2ccccc2)nc2ccccc21)N1CCN(c2ccccc2)CC1 | 10.9 µg/mL (≈ 22.9 µM) | > 14.2 µg/mL | 0% | 11.35% | 0% | 0.461 µg/mL (≈ 0.971 µM) | > 14.2 µg/mL | > 14.2 µg/mL |
| O=C(Cc1ccc(F)cc1)Nc1nc(-c2ccccn2)cs1 | 2.97 µg/mL (≈ 9.49 µM) | 0.334 µg/mL (≈ 1.07 µM) | 0% | 23.33% | 0% | > 9.4 µg/mL | > 9.4 µg/mL | 0.308 µg/mL (≈ 0.983 µM) |
| Cc1cccc(Nc2nc(Nc3ccc4c(c3)OCO4)nc(N3CCOCC3)n2)c1 | 1.06 µg/mL (≈ 2.62 µM) | 2.05 µg/mL (≈ 5.03 µM) | 0% | 0% | 0% | 4.3 µg/mL (≈ 10.6 µM) | 1.82 µg/mL (≈ 4.49 µM) | 0.42 µg/mL (≈ 1.03 µM) |
| CCN(C1CCCCC1)S(=O)(=O)c1ccc(C(=O)Nc2nc(-c3ccccn3)cs2)cc1 | > 14.1 µg/mL | 0.459 µg/mL (≈ 0.975 µM) | 0% | 80% | 0% | 4.57 µg/mL (≈ 9.71 µM) | 5.19 µg/mL (≈ 11 µM) | 11.7 µg/mL (≈ 24.8 µM) |
| CS(=O)(=O)N1CCCc2cc(NC(=O)c3cc4ccccc4oc3=O)ccc21 | > 12 µg/mL | > 12 µg/mL | 0% | 0% | 0% | 0.387 µg/mL (≈ 0.971 µM) | > 12 µg/mL | > 12 µg/mL |
| COc1ccc(-c2ccc(NS(=O)(=O)c3ccc(Cl)s3)cc2)nn1 | > 11.5 µg/mL | > 11.5 µg/mL | 16.67% | 0% | 0% | 1.09 µg/mL (≈ 2.85 µM) | > 11.5 µg/mL | > 11.5 µg/mL |
| CC(=O)c1cccc(Nc2nc(Nc3ccc(F)c(Cl)c3)nc(N3CCOCC3)n2)c1 | 3.81 µg/mL (≈ 8.61 µM) | 0.465 µg/mL (≈ 1.05 µM) | 0% | 0% | 25% | > 13.3 µg/mL | 5.32 µg/mL (≈ 12 µM) | 0.643 µg/mL (≈ 1.45 µM) |
| O=C(Nc1ccc2c(c1)N(C(=O)C1CC1)CCC2)c1cccc(C(F)(F)F)c1 | 4.56 µg/mL (≈ 11.7 µM) | 0.808 µg/mL (≈ 2.08 µM) | 0% | 13.3% | 0% | > 11.7 µg/mL | > 11.7 µg/mL | 3.69 µg/mL (≈ 9.49 µM) |
| CN(Cc1ccco1)S(=O)(=O)c1ccc(C(=O)Nc2nnc(-c3cccs3)o2)cc1 | 6.65 µg/mL (≈ 15 µM) | 0.456 µg/mL (≈ 1.03 µM) | 0% | 0% | 0% | > 13.3 µg/mL | 2.5 µg/mL (≈ 5.62 µM) | 4.22 µg/mL (≈ 9.49 µM) |
| O=C(Nc1nc(-c2ccccn2)cs1)C1CCN(S(=O)(=O)c2cccs2)CC1 | > 13 µg/mL | 0.434 µg/mL (≈ 0.999 µM) | 0% | 9.31% | 0% | > 13 µg/mL | > 13 µg/mL | > 13 µg/mL |
| O=C(c1c(F)cccc1F)N(Cc1ccccn1)c1nc2ccccc2s1 | 7.58 µg/mL (≈ 19.9 µM) | 0.546 µg/mL (≈ 1.43 µM) | 0% | 4.601% | 0% | 3.7 µg/mL (≈ 9.71 µM) | 2.13 µg/mL (≈ 5.58 µM) | > 11.4 µg/mL |
| COc1ccc(Nc2nc(Nc3ccccc3OC)nc(N3CCOCC3)n2)cc1 | 1.19 µg/mL (≈ 2.91 µM) | 3.98 µg/mL (≈ 9.74 µM) | 0% | 0% | 0% | 4.32 µg/mL (≈ 10.6 µM) | 2.08 µg/mL (≈ 5.1 µM) | 0.422 µg/mL (≈ 1.03 µM) |
| CN(C)CCN(C(=O)CCCS(=O)(=O)c1ccccc1)c1nc2ccc(F)cc2s1 | > 14.6 µg/mL | 0.759 µg/mL (≈ 1.69 µM) | 33.33% | 12.34% | 0% | > 14.6 µg/mL | > 14.6 µg/mL | > 14.6 µg/mL |
| COc1ccc(-c2ccc(OCCNS(=O)(=O)c3ccc(Cl)s3)nn2)cc1 | > 12.8 µg/mL | 0.788 µg/mL (≈ 1.85 µM) | 0% | 33.3% | 0% | > 12.8 µg/mL | 5.41 µg/mL (≈ 12.7 µM) | > 12.8 µg/mL |
| CCSc1ccccc1C(=O)Nc1nnc(-c2cccs2)o1 | > 9.94 µg/mL | 0.413 µg/mL (≈ 1.25 µM) | 0% | 20% | 0% | 6.77 µg/mL (≈ 20.4 µM) | 5.3 µg/mL (≈ 16 µM) | 0.656 µg/mL (≈ 1.98 µM) |
| Fc1ccc(Nc2nc(N3CCCC3)nc(N3CCCC3)n2)cc1 | > 10.9 µg/mL | 3.85 µg/mL (≈ 11.7 µM) | 0% | 9.215% | 0% | > 10.9 µg/mL | > 10.9 µg/mL | 0.442 µg/mL (≈ 1.35 µM) |
| O=C(CCCSc1ccccc1)N(Cc1ccncc1)c1nc2c(F)cccc2s1 | 9.05 µg/mL (≈ 20.7 µM) | 0.816 µg/mL (≈ 1.86 µM) | 0% | 0% | 0% | > 13.1 µg/mL | > 13.1 µg/mL | 4.15 µg/mL (≈ 9.49 µM) |
| CCN(C1CCCCC1)S(=O)(=O)c1ccc(C(=O)Nc2nnc(-c3ccc(F)cc3)o2)cc1 | > 14.2 µg/mL | 0.459 µg/mL (≈ 0.971 µM) | 0% | 46.7% | 0% | 4.59 µg/mL (≈ 9.71 µM) | 0.577 µg/mL (≈ 1.22 µM) | 0.966 µg/mL (≈ 2.04 µM) |
| Cc1ccc(S(=O)(=O)N2CCCc3cc(NC(=O)Oc4ccccc4)ccc32)cc1 | > 12.7 µg/mL | > 12.7 µg/mL | 0% | 0% | 0% | > 12.7 µg/mL | 1.76 µg/mL (≈ 4.17 µM) | 0.415 µg/mL (≈ 0.982 µM) |
| C=CCn1/c(=N\C(=O)Cc2ccc(S(C)(=O)=O)cc2)sc2c(OC)ccc(OC)c21 | 11.2 µg/mL (≈ 25.1 µM) | 4.07 µg/mL (≈ 9.11 µM) | 0% | 13.3% | 0% | 4.34 µg/mL (≈ 9.71 µM) | 13.2 µg/mL (≈ 29.6 µM) | 0.462 µg/mL (≈ 1.03 µM) |
| O=C(CCCSc1ccc(F)cc1)Nc1nc(-c2ccccn2)cs1 | > 11.2 µg/mL | 0.335 µg/mL (≈ 0.897 µM) | 0% | 39.33% | 0% | > 11.2 µg/mL | 3.76 µg/mL (≈ 10.1 µM) | 0.363 µg/mL (≈ 0.972 µM) |
| Cc1ccc2sc(N(Cc3cccnc3)C(=O)CSc3ccccc3)nc2c1C | > 12.6 µg/mL | 0.938 µg/mL (≈ 2.24 µM) | 0% | 0% | 0% | > 12.6 µg/mL | > 12.6 µg/mL | > 12.6 µg/mL |
| CN(C)CCCN(C(=O)/C=C/c1ccccc1)c1nc2ccccc2s1 | 1.74 µg/mL (≈ 4.76 µM) | 0.406 µg/mL (≈ 1.11 µM) | 0% | 25.05% | 100% | 0.39 µg/mL (≈ 1.07 µM) | 3.81 µg/mL (≈ 10.4 µM) | 0.35 µg/mL (≈ 0.958 µM) |
| Cc1ccccc1Cn1cc(C(=O)Nc2cccc(Br)c2)ccc1=O | > 11.9 µg/mL | 0.553 µg/mL (≈ 1.39 µM) | 0% | 26.7% | 0% | > 11.9 µg/mL | 9.51 µg/mL (≈ 23.9 µM) | 3.86 µg/mL (≈ 9.71 µM) |
| Cc1nn(-c2ccc(F)cc2)c2ncc(C(=O)NCc3ccco3)c(Cl)c12 | 8.26 µg/mL (≈ 21.5 µM) | 0.398 µg/mL (≈ 1.03 µM) | 0% | 0% | 25% | 3.74 µg/mL (≈ 9.71 µM) | 1.31 µg/mL (≈ 3.41 µM) | 0.292 µg/mL (≈ 0.759 µM) |
